Calls of active or inactive are those of the source. The calls are words filed in the database; no cut-off is given here.
Tests used:
[1] = Inhibition of IL-1beta-induced PGE2 production in human HCA-7 cells after 72 hrs by EIA; format: functional, cell-based; details: HCA-7, 72 h
Method in brief: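 HCA-7 cells seeded and incubated overnight in DMEM/10% FBS, then serum-starved 18 h. Stimulated with 10 ng/ml IL-1β plus increasing compound concentrations (DMSO) in serum-free medium for 72 h. Supernatant PGE2 measured by EIA.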

[2] = biological target: T1, Prostaglandin G/H synthase 2 (Homo sapiens) (UniProt P35354); details: at 5 µM
T1 sequence (whole entry): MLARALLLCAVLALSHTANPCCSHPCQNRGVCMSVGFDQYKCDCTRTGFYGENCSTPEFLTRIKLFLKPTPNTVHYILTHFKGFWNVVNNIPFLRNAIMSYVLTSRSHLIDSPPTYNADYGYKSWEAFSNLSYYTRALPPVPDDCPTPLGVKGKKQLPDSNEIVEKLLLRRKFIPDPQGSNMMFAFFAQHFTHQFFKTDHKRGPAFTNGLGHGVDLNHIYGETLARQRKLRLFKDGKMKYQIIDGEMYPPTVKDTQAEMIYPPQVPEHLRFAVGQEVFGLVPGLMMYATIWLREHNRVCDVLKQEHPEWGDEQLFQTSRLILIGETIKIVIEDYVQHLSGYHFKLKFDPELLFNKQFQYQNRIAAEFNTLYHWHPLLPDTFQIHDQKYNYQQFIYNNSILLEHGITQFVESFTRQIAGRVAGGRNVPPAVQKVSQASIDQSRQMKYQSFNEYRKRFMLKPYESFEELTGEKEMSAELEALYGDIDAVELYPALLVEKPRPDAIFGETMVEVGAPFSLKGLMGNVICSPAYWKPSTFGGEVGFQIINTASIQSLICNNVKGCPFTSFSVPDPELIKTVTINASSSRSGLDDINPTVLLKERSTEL

[3] = biological target: T2, Prostaglandin G/H synthase 2 (Homo sapiens, UniProt P35354); assay: Inhibition of COX2 by fluorescence assay
T2 sequence (P35354 whole entry): T1 sequence (whole entry)

[4] = (§1) Inhibition of IL-1beta-induced PGE2 production in human HCA-7 cells at 1 uM after 72 hrs by EIA; format: functional; details: HCA-7, 72 h
Method in brief: (§2)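 Screen of HCA-7 cells at 1 μM compound (DMSO) with 10 ng/ml IL-1β in serum-free medium for 72 h, after overnight DMEM/10% FBS culture and 18 h serum starvation. Supernatant PGE2 quantified by EIA, expressed as % reduction of PGE2 level ± SD, n = 3.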

HCA-7 = assay: as §1; format: functional; method in brief: as §2
A549 = assay: Antitumor activity against human A549 cells xenografted in mouse at 100 mg/kg for 10 days relative to control; format: functional
[5] = Antitumor activity against human HCA-7 cells xenografted in mouse at 200 mg/kg for 5 days relative to control; format: functional
SW837 = assay: Antitumor activity against human SW837 cells xenografted in mouse at 200 mg/kg for 5 days relative to control; format: functional

inhibition [2] [%] | IC50 [3] [nM] | Structure (SMILES) | inhibition at 1 µM [4] [%] | other results
38.9 | > 5000 | COc1ccccc1-c1csc(Nc2ccc(Oc3ccccc3)cc2)n1 | 82 | EC50 [1]: 180 nM
86 | 920 | COc1cccc(-c2csc(Nc3ccc4c(c3)OCO4)n2)c1 | 94.4 | 
 | > 5000 | Cc1nc(Nc2ccc(Oc3ccccc3)cc2)sc1C(C)O (stereo not given) | 80.4 | EC50 [1]: 90 nM
41.3 | > 5000 | CCc1sc(Nc2ccc(Oc3ccccc3)cc2)nc1C | 87.1 | 
68.8 | 840 | Clc1ccc(-c2csc(Nc3ccc4c(c3)OCO4)n2)cc1 | 94.2 | 
73.1 | 810 | COc1ccc(-c2csc(Nc3ccc(C)cc3)n2)cc1 | 91.5 | 
91.3 | 930 | COc1ccccc1-c1csc(Nc2ccc3c(c2)OCO3)n1 | 89 | 
31 | > 5000 | c1ccc(Oc2ccc(Nc3nc(-c4ccccc4)cs3)cc2)cc1 | 79.6 | EC50 [1]: 330 nM
40.8 | > 5000 | COc1ccc(-c2csc(Nc3ccc(Oc4ccccc4)cc3)n2)cc1 | 80.4 | EC50 [1]: 240 nM
114 | 410 | c1ccc(-c2csc(Nc3ccc4c(c3)OCO4)n2)cc1 | 98.2 | 
84.8 | 910 | Clc1ccccc1-c1csc(Nc2ccc3c(c2)OCO3)n1 | 85.9 | 
66.8 | 1370 | COc1ccc(Nc2nc(-c3ccc(OC)cc3)cs2)cc1 | 73.6 | 
69.3 | 1200 | COc1ccc(Nc2nc(-c3ccc(C)c(C)c3)cs2)cc1 | 73.9 | 
55.1 | 1390 | COc1cccc(Nc2nc(-c3ccc(Cl)cc3)cs2)c1 | 78.3 | 
28.9 | > 5000 | CC(=O)c1sc(Nc2ccc(Oc3ccccc3)cc2)nc1C | 87.9 | 
40.3 | > 5000 | COc1cccc(-c2csc(Nc3ccc(Oc4ccccc4)cc3)n2)c1 | 88.9 | EC50 [1]: 290 nM
94.4 | 910 | COc1ccc(-c2csc(Nc3ccc4c(c3)OCO4)n2)cc1 | 96.2 | 
84.2 | 1080 | CN(c1ccc(O)cc1)c1nc(-c2ccc(Cl)cc2)cs1 | 85.8 | 
43.4 | > 5000 | Fc1ccc(-c2csc(Nc3ccc(Oc4ccccc4)cc3)n2)cc1 | 87.9 | EC50 [1]: 120 nM
12 | > 5000 | COc1ccc(Nc2nc(-c3ccc(Cl)cc3)c(C)s2)cc1 | 89.3 | 
32.1 | > 10000 | Clc1ccc(-c2csc(Nc3ccc(Oc4ccccc4)cc3)n2)cc1 | 75.5 | T/C (A549): 38%; T/C [5]: 61%; EC50 [1]: 280 nM; T/C (SW837): 40%

The remaining lines, values behind:

Structure (SMILES) | inhibition [2] [%] | IC50 [3] [nM] | inhibition at 1 µM [4] [%] | other results
N#Cc1ccc(Nc2nc(-c3ccc(Cl)cc3)cs2)cc1 |  |  | 23.1 | 
Clc1ccc(-c2csc(Nc3cccc4ccccc34)n2)cc1 |  |  | 51.4 | 
N#Cc1ccc(Nc2nc(-c3ccccc3)c(C(=O)c3ccccc3)s2)cc1 |  |  |  | inhibition (HCA-7): inactive
CC(=O)c1sc(Nc2ccc(C#N)cc2)nc1C |  |  | 22.4 | 
COc1ccc(Nc2nc(-c3ccc(C)cc3)cs2)cc1 |  |  | 37.3 | 
COc1ccc(Nc2nc(-c3ccccc3)c(C(=O)c3ccccc3)s2)cc1 |  |  |  | inhibition (HCA-7): inactive
CC(=O)c1sc(Nc2ccccc2)nc1C |  |  | 29.9 | 
c1ccc(Oc2ccc(Nc3nc(-c4ccc5ccccc5c4)cs3)cc2)cc1 |  |  | 53.5 | 
O=C(c1ccccc1)c1sc(Nc2ccc3c(c2)OCO3)nc1-c1ccccc1 |  |  |  | inhibition (HCA-7): inactive
O=C(c1ccccc1)c1sc(Nc2ccc(Oc3ccccc3)cc2)nc1-c1ccccc1 |  |  | 42 | 
CC(=O)c1sc(Nc2ccc3c(c2)OCO3)nc1C |  |  | 25.3 | 
CCc1sc(Nc2ccc(OC)cc2)nc1C | 49.3 | > 5000 | 94.4 | EC50 [1]: 320 nM
COc1ccc(Nc2nc(C)c(C(C)=O)s2)cc1 |  |  | 58.5 | 
Clc1ccc(-c2csc(Nc3ccccc3)n2)cc1 |  |  | 51 | 
c1ccc(Oc2ccc(Nc3nc(-c4ccc(C5CCCCC5)cc4)cs3)cc2)cc1 |  |  | 41.6 | 
